Test results from ChEMBL document CHEMBL1131133, “A novel class of adenosine A3 receptor ligands. 1. 3-(2-Pyridinyl)isoquinoline derivatives” (J Med Chem, 1998).

Experiments:
[1] = target: T1, Adenosine receptor A1 (Rattus norvegicus) (UniProt P25099); test: Displacement of specific [3H]DPCPX binding at rat cortical membrane (Adenosine A1 receptor) at concentration of […].
T1 sequence (whole entry): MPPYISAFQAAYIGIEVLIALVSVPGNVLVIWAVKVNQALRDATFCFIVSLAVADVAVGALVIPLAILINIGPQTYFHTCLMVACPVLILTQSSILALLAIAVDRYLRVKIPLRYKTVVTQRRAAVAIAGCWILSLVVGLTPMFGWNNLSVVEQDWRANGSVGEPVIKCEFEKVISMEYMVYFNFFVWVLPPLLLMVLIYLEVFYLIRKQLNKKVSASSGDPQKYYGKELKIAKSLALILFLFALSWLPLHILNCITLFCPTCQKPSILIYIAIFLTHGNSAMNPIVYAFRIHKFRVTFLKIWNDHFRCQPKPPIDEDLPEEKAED
Outline: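 A1 binding used rat cortical membranes and [3H]DPCPX. Percentage displacement of specific binding was measured at one fixed test-compound concentration (n = 2-3).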

[2] = target: Adenosine receptor A2a (Rattus norvegicus) (UniProt P30543); test: Displacement of specific [3H]CGS-21680 binding in rat striatal membrane (Adenosine A2A receptor) at concentration of […].; format: cell membranes; conditions: Striatum
Adenosine receptor A2a (Rattus norvegicus), sequence (P30543 whole entry): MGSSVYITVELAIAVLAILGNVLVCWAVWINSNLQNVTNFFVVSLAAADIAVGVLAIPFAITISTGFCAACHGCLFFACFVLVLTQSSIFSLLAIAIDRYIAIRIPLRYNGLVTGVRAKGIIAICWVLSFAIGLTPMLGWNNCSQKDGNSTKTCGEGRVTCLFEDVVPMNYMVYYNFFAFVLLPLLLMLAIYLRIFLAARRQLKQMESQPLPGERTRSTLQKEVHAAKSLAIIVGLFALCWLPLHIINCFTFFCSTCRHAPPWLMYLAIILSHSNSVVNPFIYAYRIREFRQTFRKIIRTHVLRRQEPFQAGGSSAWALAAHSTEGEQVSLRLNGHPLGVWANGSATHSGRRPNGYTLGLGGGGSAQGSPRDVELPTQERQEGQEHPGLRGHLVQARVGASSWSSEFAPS
Outline: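 A2A binding used rat striatal membranes and [3H]CGS 21680. Percentage displacement of specific binding was measured at one fixed test-compound concentration (n = 2-3).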

Adenosine receptor A3 [3] = target: T2, Adenosine receptor A3 (Homo sapiens, UniProt P0DMS8); test: biochemical
T2 sequence (P0DMS8 whole entry): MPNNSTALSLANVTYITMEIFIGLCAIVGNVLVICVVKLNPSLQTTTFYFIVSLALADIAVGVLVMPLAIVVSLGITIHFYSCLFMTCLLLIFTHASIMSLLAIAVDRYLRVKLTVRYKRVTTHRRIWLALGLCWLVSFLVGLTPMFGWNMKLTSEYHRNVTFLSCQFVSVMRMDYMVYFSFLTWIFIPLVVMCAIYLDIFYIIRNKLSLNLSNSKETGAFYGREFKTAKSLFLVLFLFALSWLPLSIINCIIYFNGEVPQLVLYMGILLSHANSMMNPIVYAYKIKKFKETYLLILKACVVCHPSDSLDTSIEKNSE

Adenosine receptor A3 [4] = target: T2, Adenosine receptor A3; test: Displacement of specific [125I]AB-MECA binding at human adenosine A3 receptor expressed in HEK 293 cells.; format: cell-based, HEK293
[5] = target: T3, Adenosine receptor A3 (Homo sapiens) (UniProt P0DMS8); test: Displacement of [125I]AB-MECA from human adenosine A3 receptor expressed in HEK 293 cells at […]; format: cell-based; conditions: HEK293
T3 sequence (whole entry): T2 sequence (P0DMS8 whole entry)
Outline: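 Membranes from HEK 293 cells stably expressing the human A3 receptor were incubated with [125I]AB-MECA. Percentage displacement of specific binding was measured at a single test-compound concentration (n = 2-3).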

| SMILES | Displacement [1] [%] | Displacement [2] [%] | also measured |
| --- | --- | --- | --- |
| COc1cccc(C(=N)Nc2nc(-c3ccccn3)cc3ccccc23)c1 | 43 | 0 |  |
| CCc1nc(-c2ccccn2)cc2ccccc12 | 30 | 25 |  |
| CS(=O)(=O)c1nc(-c2ccccn2)cc2ccccc12 |  | 54 |  |
| Nc1nc2ccc(Cl)cc2c2nc(-c3ccco3)nn12 [CGS-15943] |  |  | Ki (Adenosine receptor A3 [3]): 0.0079 µM; Ki (Adenosine receptor A3 [4]): 0.143 µM |
| N=CNc1nc(-c2ccccn2)cc2ccccc12 | 47 |  |  |
| CC(=O)N(C(C)=O)c1nc(-c2ccccn2)cc2ccccc12 | 34 | 18 |  |
| N=C(Nc1nc(-c2ccccn2)cc2ccccc12)c1ccccc1 | 34 |  |  |
| COC(=O)C1=C2C=CN(C)C=C2c2nc(-c3ccccc3)nn2C1 |  |  | Ki (Adenosine receptor A3 [4]): 0.172 µM |
| c1ccc(-c2nc(-c3ccccn3)cc3ccccc23)cc1 |  | 31 |  |
| Cc1cccc(C(=N)Nc2nc(-c3ccccn3)cc3ccccc23)c1 | 43 | 0 |  |
| Cc1cccc(C)c1C(=O)N(C(=O)c1c(C)cccc1C)c1nc(-c2ccccn2)cc2ccccc12 | 0 | 0 |  |
| Oc1nc(-c2ccccn2)cc2ccccc12 |  | 35 |  |
| CSc1nc(-c2ccccn2)cc2ccccc12 |  | 7 |  |
| COc1ccc(C(=N)Nc2nc(-c3ccccn3)cc3ccccc23)cc1 | 18 | 5 |  |
| COc1nc(-c2ccccn2)cc2ccccc12 |  | 19 |  |
| Clc1nc(-c2ccccn2)cc2ccccc12 | 43 | 29 |  |
| N=C(Nc1nc(-c2ccccn2)cc2ccccc12)c1ccc(Cl)cc1 | 20 | 7 |  |
| Nc1nc(-c2ccccn2)cc2ccccc12 | 19 | 28 | Displacement [5]: 17% |
| N=C(Nc1nc(-c2ccccn2)cc2ccccc12)c1cccc(Cl)c1 | 49 | 14 |  |
| Cc1ccc(C(=N)Nc2nc(-c3ccccn3)cc3ccccc23)cc1 | 12 | 34 |  |
| N=C(Nc1nc(-c2ccccn2)cc2ccccc12)c1ccc(Cl)c(Cl)c1 | 21 | 2 |  |
| CC(C(=O)c1ccccc1)c1nc(-c2ccccn2)cc2ccccc12 (stereo unspecified) |  | 5 |  |
